Measurements as given in ChEMBL document CHEMBL1151458, “Comparative analysis of the bactericidal activities of amphibian peptide analogues against multidrug-resistant nosocomial bacterial strains” (2008).
Activity calls are given as the source filed them. The calls are words filed in the database; no cut-off is given here.

Tested on: Staphylococcus aureus
Assay: Antimicrobial activity against Staphylococcus aureus isolate 1 with AMC-AMP-CIP-ERY-GEN-OXA-RIF resistance phenotype at twofold the bactericidal concentration within 30 mins
Type: functional, organism-based
Method in brief: (§1)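 Time-kill in 10 mM sodium phosphate buffer, pH 7.4: 1 × 10^7 CFU/ml mid-log clinical isolate (10 μl) exposed at 37°C to peptide at the 1.5-h bactericidal concentration or twofold that, in 100 μl. Samples taken from 2 min onward, plated on tryptone soy agar, CFU counted after 24 h at 37°C. Killing taken as ≥3 log10 CFU/ml drop.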

Row | Substance | Activity
1 | H-FFPVIGRILNGIL-NH2 [TEMPORIN G] | Active

Tested on: Acinetobacter baumannii
Assay: Antimicrobial activity against Acinetobacter baumannii isolate 3 with AMP-AMC-CFZ-CIP-IPM-SXT-TET-TOB resistance phenotype assessed as time to kill at bactericidal concentration
Type: functional
Method in brief: as §1

Row | Substance | Time
2 | H-FFPVIGRILNGIL-NH2 [TEMPORIN G] | >=30 min

Tested on: Enterococcus faecium
Assay: Bactericidal activity against Enterococcus faecium isolate 6 with AMP-AMC-CLI-CRO-CTX-CIP-ERY-GEN-KAN-LVX-SXT-VAN resistance phenotype assessed as concentration required for >= 3 log10 CFU/ml reduction in viable bacteria in sodium phosphate buffer at pH 7.4 after 1.5 hrs by liquid microdilution assay
Type: functional
Method in brief: (§2)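 Clinical multidrug-resistant isolates grown to mid-log in tryptone soy broth and stored frozen. Exponential cells resuspended in 10 mM sodium phosphate buffer, pH 7.4, at 1 × 10^7 CFU/ml; 10 μl incubated with graded peptide concentrations in 100 μl at 37°C for 1.5 h. Plated on tryptone soy agar, CFU read after 24 h at 37°C. Peptide stocks in 20% ethanol.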

Row | Substance | Activity
3 | H-FFPVIGRILNGIL-NH2 [TEMPORIN G] | 6 µM

Tested on: Pseudomonas aeruginosa
Assay: Bactericidal activity against Pseudomonas aeruginosa isolate 1 with AMP-CFZ-CIP-CTX-CXM-GEN-LVX-SXT-TET resistance phenotype assessed as concentration required for >= 3 log10 CFU/ml reduction in viable bacteria in 20% heat-inactivated human serum after 1.5 hrs by liquid microdilution assay
Type: functional
Method in brief: (§3)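 The buffer microdilution kill assay (1 × 10^7 CFU/ml mid-log cells, 10 μl in 100 μl, 37°C, 1.5 h, CFU on tryptone soy agar after 24 h) with serum added to 20% or 40% final. Serum was pooled from five healthy donors, clotted at room temperature, spun at 300 × g and heat-inactivated at 56°C for 30 min.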

Row | Substance | Activity
4 | H-FFPVIGRILNGIL-NH2 [TEMPORIN G] | >194 µM

Tested on: Stenotrophomonas maltophilia
Assay: Bactericidal activity against Stenotrophomonas maltophilia isolate 1 with AMK-CIP-CTX-IPM-MEM-SAM-TZP resistance phenotype assessed as concentration required for >= 3 log10 CFU/ml reduction in viable bacteria in sodium phosphate buffer at pH 7.4 after 1.5 hrs by liquid microdilution assay
Type: functional
Method in brief: as §2

Row | Substance | Activity
5 | H-FFPVIGRILNGIL-NH2 [TEMPORIN G] | 12 µM

Tested on: Staphylococcus aureus
Assay: Bactericidal activity against Staphylococcus aureus isolate 3 with AMC-AMP-CIP-ERY-GEN-LVX-OXA resistance phenotype assessed as concentration required for >= 3 log10 CFU/ml reduction in viable bacteria in sodium phosphate buffer at pH 7.4 after 1.5 hrs by liquid microdilution assay
Type: functional
Method in brief: as §2

Row | Substance | Activity
6 | H-FFPVIGRILNGIL-NH2 [TEMPORIN G] | 12 µM

Tested on: Acinetobacter baumannii
Assay: Bactericidal activity against Acinetobacter baumannii isolate 1 with AMP-AMC-CFZ-CIP-IPM-LVX-PIP-SXT-TET resistance phenotype assessed as concentration required for >= 3 log10 CFU/ml reduction in viable bacteria in sodium phosphate buffer at pH 7.4 after 1.5 hrs by liquid microdilution assay
Type: functional
Method in brief: as §2

Row | Substance | Activity
7 | H-FFPVIGRILNGIL-NH2 [TEMPORIN G] | 12 µM

Tested on: Acinetobacter baumannii
Assay: Bactericidal activity against Acinetobacter baumannii isolate 3 with AMP-AMC-CFZ-CIP-IPM-SXT-TET-TOB resistance phenotype assessed as concentration required for >= 3 log10 CFU/ml reduction in viable bacteria in 20% heat-inactivated human serum after 1.5 hrs by liquid microdilution assay
Type: functional
Method in brief: as §3

Row | Substance | Activity
8 | H-FFPVIGRILNGIL-NH2 [TEMPORIN G] | >193 µM

Tested on: Pseudomonas aeruginosa
Assay: Bactericidal activity against Pseudomonas aeruginosa isolate 2 with AMP-CFZ-CIP-CTX-CXM-GEN-LVX-IPM-MEM-SXT-TET resistance phenotype assessed as concentration required for >= 3 log10 CFU/ml reduction in viable bacteria in sodium phosphate buffer at pH 7.4 after 1.5 hrs by liquid microdilution assay
Type: functional
Method in brief: as §2

Row | Substance | Activity
9 | H-FFPVIGRILNGIL-NH2 [TEMPORIN G] | 48 µM

Tested on: Enterococcus faecium
Assay: Bactericidal activity against Enterococcus faecium isolate 3 with AMP-CIP-CTX-ERY-GEN-LVX-SXT-TEC-VAN resistance phenotype assessed as concentration required for >= 3 log10 CFU/ml reduction in viable bacteria in 20% heat-inactivated human serum after 1.5 hrs by liquid microdilution assay
Type: functional
Method in brief: as §3

Row | Substance | Activity
10 | H-FFPVIGRILNGIL-NH2 [TEMPORIN G] | 48 µM

Tested on: Pseudomonas aeruginosa
Assay: Antimicrobial activity against Pseudomonas aeruginosa isolate 1 with AMP-CFZ-CIP-CTX-CXM-GEN-LVX-SXT-TET resistance phenotype at bactericidal concentration after 30 mins by time kill assay
Type: functional, organism-based
Method in brief: as §1

Row | Substance | Activity
11 | H-FFPVIGRILNGIL-NH2 [TEMPORIN G] | inactive

Tested on: Staphylococcus aureus
Assay: Bactericidal activity against Staphylococcus aureus isolate 1 with AMC-AMP-CIP-ERY-GEN-OXA-RIF resistance phenotype assessed as concentration required for >= 3 log10 CFU/ml reduction in viable bacteria in sodium phosphate buffer at pH 7.4 after 1.5 hrs by liquid microdilution assay
Type: functional
Method in brief: as §2

Row | Substance | Activity
12 | H-FFPVIGRILNGIL-NH2 [TEMPORIN G] | 24 µM

Tested on: Staphylococcus aureus
Assay: Bactericidal activity against Staphylococcus aureus isolate 2 with AMC-AMP-CIP-ERY-GEN-LVX-OXA-RIF-TET resistance phenotype assessed as concentration required for >= 3 log10 CFU/ml reduction in viable bacteria in sodium phosphate buffer at pH 7.4 after 1.5 hrs by liquid microdilution assay
Type: functional
Method in brief: as §2

Row | Substance | Activity
13 | H-FFPVIGRILNGIL-NH2 [TEMPORIN G] | 12 µM

Tested on: Enterococcus faecium
Assay: Bactericidal activity against Enterococcus faecium isolate 3 with AMP-CIP-CTX-ERY-GEN-LVX-SXT-TEC-VAN resistance phenotype assessed as concentration required for >= 3 log10 CFU/ml reduction in viable bacteria in sodium phosphate buffer at pH 7.4 after 1.5 hrs by liquid microdilution assay
Type: functional
Method in brief: as §2

Row | Substance | Activity
14 | H-FFPVIGRILNGIL-NH2 [TEMPORIN G] | 6 µM

Tested on: Staphylococcus aureus
Assay: Bactericidal activity against Staphylococcus aureus isolate 1 with AMC-AMP-CIP-ERY-GEN-OXA-RIF resistance phenotype assessed as concentration required for >= 3 log10 CFU/ml reduction in viable bacteria in 20% heat-inactivated human serum after 1.5 hrs by liquid microdilution assay
Type: functional
Method in brief: as §3

Row | Substance | Activity
15 | H-FFPVIGRILNGIL-NH2 [TEMPORIN G] | 96 µM

Tested on: Acinetobacter baumannii
Assay: Bactericidal activity against Acinetobacter baumannii isolate 3 with AMP-AMC-CFZ-CIP-IPM-SXT-TET-TOB resistance phenotype assessed as concentration required for >= 3 log10 CFU/ml reduction in viable bacteria in sodium phosphate buffer at pH 7.4 after 1.5 hrs by liquid microdilution assay
Type: functional
Method in brief: as §2

Row | Substance | Activity
16 | H-FFPVIGRILNGIL-NH2 [TEMPORIN G] | 6 µM

Tested on: Pseudomonas aeruginosa
Assay: Antimicrobial activity against Pseudomonas aeruginosa isolate 1 with AMP-CFZ-CIP-CTX-CXM-GEN-LVX-SXT-TET resistance phenotype at twofold bactericidal concentration after 10 to 30 mins by time kill assay
Type: functional, organism-based
Method in brief: as §1

Row | Substance | Activity
17 | H-FFPVIGRILNGIL-NH2 [TEMPORIN G] | Active

Tested on: Enterococcus faecium
Assay: Bactericidal activity against Enterococcus faecium isolate 5 with AMP-AMC-CIP-CLI-ERY-GEN-KAN-LVX-SXT-TEC-VAN resistance phenotype assessed as concentration required for >= 3 log10 CFU/ml reduction in viable bacteria in sodium phosphate buffer at pH 7.4 after 1.5 hrs by liquid microdilution assay
Type: functional
Method in brief: as §2

Row | Substance | Activity
18 | H-FFPVIGRILNGIL-NH2 [TEMPORIN G] | 6 µM

Tested on: Acinetobacter baumannii
Assay: Bactericidal activity against Acinetobacter baumannii isolate 2 with AMP-CFZ-CIP-LVX-PIP-SXT resistance phenotype assessed as concentration required for >= 3 log10 CFU/ml reduction in viable bacteria in sodium phosphate buffer at pH 7.4 after 1.5 hrs by liquid microdilution assay
Type: functional
Method in brief: as §2

Row | Substance | Activity
19 | H-FFPVIGRILNGIL-NH2 [TEMPORIN G] | 6 µM

Tested on: Pseudomonas aeruginosa
Assay: Bactericidal activity against Pseudomonas aeruginosa isolate 1 with AMP-CFZ-CIP-CTX-CXM-GEN-LVX-SXT-TET resistance phenotype assessed as concentration required for >= 3 log10 CFU/ml reduction in viable bacteria in sodium phosphate buffer at pH 7.4 after 1.5 hrs by liquid microdilution assay
Type: functional
Method in brief: as §2

Row | Substance | Activity
20 | H-FFPVIGRILNGIL-NH2 [TEMPORIN G] | 48 µM

Tested on: Enterococcus faecium
Assay: Antimicrobial activity against Enterococcus faecium isolate 3 with AMP-CIP-CTX-ERY-GEN-LVX-SXT-TEC-VAN resistance phenotype assessed as time to kill at bactericidal concentration
Type: functional
Method in brief: as §1

Row | Substance | Time
21 | H-FFPVIGRILNGIL-NH2 [TEMPORIN G] | 5 min

Tested on: Pseudomonas aeruginosa
Assay: Bactericidal activity against Pseudomonas aeruginosa isolate 3 with AMP-CFZ-CTX-CIP-GEN-IPM-LVX-SXT-TET-TOB resistance phenotype assessed as concentration required for >= 3 log10 CFU/ml reduction in viable bacteria in sodium phosphate buffer at pH 7.4 after 1.5 hrs by liquid microdilution assay
Type: functional
Method in brief: as §2

Row | Substance | Activity
22 | H-FFPVIGRILNGIL-NH2 [TEMPORIN G] | 48 µM

Tested on: Enterococcus faecium
Assay: Antimicrobial activity against Enterococcus faecium isolate 3 with AMP-CIP-CTX-ERY-GEN-LVX-SXT-TEC-VAN resistance phenotype assessed as time to kill at twofold the bactericidal concentration
Type: functional, organism-based
Method in brief: as §1

Row | Substance | Activity
23 | H-FFPVIGRILNGIL-NH2 [TEMPORIN G] | inactive

Tested on: Stenotrophomonas maltophilia
Assay: Bactericidal activity against Stenotrophomonas maltophilia isolate 2 with AMK-CIP-CTX-IPM-MEM-SAM-TZP resistance phenotype assessed as concentration required for >= 3 log10 CFU/ml reduction in viable bacteria in 20% heat-inactivated human serum after 1.5 hrs by liquid microdilution assay
Type: functional
Method in brief: as §3

Row | Substance | Activity
24 | H-FFPVIGRILNGIL-NH2 [TEMPORIN G] | >192 µM

Tested on: Stenotrophomonas maltophilia
Assay: Antimicrobial activity against Stenotrophomonas maltophilia isolate 2 with AMK-CIP-CTX-IPM-MEM-SAM-TZP resistance phenotype assessed as assessed as time to kill at twofold bactericidal concentration
Type: functional
Method in brief: as §1

Row | Substance | Time
25 | H-FFPVIGRILNGIL-NH2 [TEMPORIN G] | 2 min

Tested on: Stenotrophomonas maltophilia
Assay: Bactericidal activity against Stenotrophomonas maltophilia isolate 2 with AMK-CIP-CTX-IPM-MEM-SAM-TZP resistance phenotype assessed as concentration required for >= 3 log10 CFU/ml reduction in viable bacteria in sodium phosphate buffer at pH 7.4 after 1.5 hrs by liquid microdilution assay
Type: functional
Method in brief: as §2

Row | Substance | Activity
26 | H-FFPVIGRILNGIL-NH2 [TEMPORIN G] | 3 µM

Tested on: Stenotrophomonas maltophilia
Assay: Bactericidal activity against Stenotrophomonas maltophilia isolate 4 with AMK-CAZ-CIP-FEP-IPM-SAM-TZP resistance phenotype assessed as concentration required for >= 3 log10 CFU/ml reduction in viable bacteria in sodium phosphate buffer at pH 7.4 after 1.5 hrs by liquid microdilution assay
Type: functional
Method in brief: as §2

Row | Substance | Activity
27 | H-FFPVIGRILNGIL-NH2 [TEMPORIN G] | >96 µM
